Source: publication PMC4837022 (Nature chemical biology, 2016)

Legend:
Format in all cases: cell-based, murine
[1] = system: CD4+ T-cell blasts (S-phase entry); experiment: S-phase entry by EdU labeling, delayed inhibitor addition; settings: GDC-0941 1.5 µM added 12 hours after IL-2 stimulation
CD4+ T-cell blasts = experiment: IL-2-driven T-cell proliferation; settings: Mus musculus, read-out: EC90 for blocking T-cell proliferation
[2] = system: pSTAT5 in CD4+ T-cell blasts; experiment: pSTAT5 time course after IL-2 stimulation; settings: tofacitinib 50 nM
Procedure, shortened: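 Rested mouse CD4+ T-cell blasts received 15 nM test compound or a reference JAK inhibitor (50 nM), 2 h before or 90 min after rhIL-2 (50 u/mL). pSTAT5 and pS6 (Ser240/244) were read by phosphoflow at the indicated times from 15 min onward: 2% PFA fixation, 90% methanol permeabilisation, barcoding. MFI was normalised to the 15-min DMSO maximum and given as mean ± SEM of 4–10 independent experiments.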

CS(=O)(=O)N1CCN(Cc2cc3nc(-c4cccc5[nH]ncc45)nc(N4CCOCC4)c3s2)CC1 [GDC0941]
S-phase entry [1]: prevented the majority of cells from entering S-phase

C[C@@H]1CCN(C(=O)CC#N)C[C@@H]1N(C)c1ncnc2[nH]ccc12 [tofacitinib]
EC90 (CD4+ T-cell blasts): 50 nM
reduction of pSTAT5 levels during the second wave [2]: > 50%
